Laboratory results as given in ChEMBL document CHEMBL1764968, “Structural simplification of bioactive natural products with multicomponent synthesis. 3. Fused uracil-containing heterocycles as novel topoisomerase-targeting agents” (2011).

What was measured:
A549 = assay: Cytotoxicity against human A549 cells after 72 hrs by MTT assay; format: functional; details: A549, 72 h
In short: (§1)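 Cells plated 24 h in 96-well plates at 10,000–40,000 cells/mL depending on line. U373 grown in MEM, other lines in RPMI, both with 5% heat-inactivated FCS. Cells exposed to compounds (or none, control) for 72 h. MTT reduction to formazan read at 570 nm against 630 nm reference. Sextuplicate per condition.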

HeLa = assay: Cytotoxicity against human HeLa cells after 72 hrs by MTT assay; format: functional; in short: as §1
Jurkat = assay: Cytotoxicity against human Jurkat cells after 72 hrs by MTT assay; format: functional; in short: as §1
MCF7 = assay: Cytotoxicity against human MCF7 cells after 72 hrs by MTT assay; format: functional; details: MCF7, 72 h; in short: as §1
LoVo = assay: Cytotoxicity against human LoVo cells after 72 hrs by MTT assay; format: functional; in short: as §1
[1] = Cytotoxicity against human U373 cells after 72 hrs by MTT assay; format: functional, U-373MG ATCC; details: U373 MG; in short: as §1
SK-MEL = assay: Cytotoxicity against human SK-MEL cells after 72 hrs by MTT assay; format: functional; in short: as §1
PC-3 = assay: Cytotoxicity against human PC3 cells after 72 hrs by MTT assay; format: functional; details: PC-3, 72 h; in short: as §1

Compound | GI50 (A549) [µM] | GI50 (HeLa) [µM] | GI50 (Jurkat) [µM] | GI50 (MCF7) [µM] | GI50 (LoVo) [µM] | GI50 [1] [µM] | GI50 (SK-MEL) [µM] | GI50 (PC-3) [µM]
CCOc1ccc(C2C3=C(Nc4[nH]c(=O)[nH]c(=O)c42)c2ccccc2C3=O)cc1 (centres undefined) | 5.8 | 7.4 | 0.91 | 6.6 |  |  |  | 
COc1ccc(-c2c3c(nc4[nH]c(=O)[nH]c(=O)c24)-c2ccccc2C3=O)cc1 | > 10 | 5.5 | 0.96 | 2.4 | 0.87 | 2.4 | 4.7 | 0.88
Cc1ccc(C2C3=C(Nc4[nH]c(=O)[nH]c(=O)c42)c2ccccc2C3=O)cc1 (centres undefined) | 5.9 | 8.6 | 5.6 | 7.6 |  |  |  | 
O=C1C2=C(Nc3[nH]c(=O)[nH]c(=O)c3C2c2ccc(Cl)cc2Cl)c2ccccc21 (centres undefined) | 7.4 | 0.95 | 0.76 | 7 | 1.4 | 4.2 | 3.9 | 2.4
O=C1c2ccccc2-c2nc3[nH]c(=O)[nH]c(=O)c3c(-c3ccc(F)cc3)c21 | > 10 | > 10 | 7.4 | > 10 | 3.5 | 8.7 | 10 | 9
O=C1c2ccccc2-c2nc3[nH]c(=O)[nH]c(=O)c3c(-c3ccc4c(c3)OCCO4)c21 | 7.5 | 8.8 | 5.5 | 8.5 |  |  |  | 
COc1ccc(-c2c3c(nc4[nH]c(=O)[nH]c(=O)c24)-c2ccccc2C3=O)c(OC)c1OC | 0.26 | 0.31 | 0.47 | 0.47 | 0.35 | 0.36 | 0.43 | 0.9
COc1cc(-c2c3c(nc4[nH]c(=O)[nH]c(=O)c24)-c2ccccc2C3=O)cc(Br)c1OC | 0.31 | 0.34 | 0.17 | 0.95 | 0.35 | 0.6 | 0.47 | > 10
O=C1C2=C(Nc3[nH]c(=O)[nH]c(=O)c3C2c2ccnc3ccccc23)c2ccccc21 (centres undefined) | 8.6 | 5.6 | 8.2 | 9.4 |  |  |  | 
O=C1C2=C(Nc3[nH]c(=O)[nH]c(=O)c3C2c2ccc3c(c2)OCCO3)c2ccccc21 (centres undefined) | 7.8 | 5.4 | 6.9 | 8.4 |  |  |  | 
COc1cc(C2C3=C(Nc4[nH]c(=O)[nH]c(=O)c42)c2ccccc2C3=O)cc(Br)c1OC (centres undefined) | 0.48 | 3.8 | 0.2 | 0.78 | 0.38 | 0.37 | 0.48 | > 10
O=C1c2ccccc2-c2nc3[nH]c(=O)[nH]c(=O)c3cc21 | > 10 | > 10 | > 10 | > 10 | 9.5 | 7.5 | 10 | > 10
CC(C)c1ccc(-c2c3c(nc4[nH]c(=O)[nH]c(=O)c24)-c2ccccc2C3=O)cc1 | 8.2 | 0.85 | 0.49 | 6.9 |  |  |  | 
O=C1C2=C(Nc3[nH]c(=O)[nH]c(=O)c3C2c2ccc(C(F)(F)F)cc2)c2ccccc21 (centres undefined) | 5.2 | 5.6 | 2.2 | 1.5 |  |  |  | 
COc1ccc(C2C3=C(Nc4[nH]c(=O)[nH]c(=O)c42)c2ccccc2C3=O)cc1 (centres undefined) | 9.2 | 6.9 | 0.87 | 3.6 | 2.2 | 4.1 | 4.8 | 3
O=C1c2ccccc2-c2nc3[nH]c(=O)[nH]c(=O)c3c(-c3ccc(F)c(Br)c3)c21 | 2.8 | 5.6 | 0.98 | 5.5 |  |  |  | 

Compound | GI50 (A549) [µM] | GI50 (HeLa) [µM] | GI50 (Jurkat) [µM] | GI50 (MCF7) [µM] | GI50 (LoVo) [µM] | GI50 [1] [µM] | GI50 (SK-MEL) [µM] | GI50 (PC-3) [µM]
O=C1c2ccccc2-c2nc3[nH]c(=O)[nH]c(=O)c3c(-c3ccc(OC(F)(F)F)cc3)c21 | 8 | 5.8 | 0.95 | 6.6 |  |  |  | 
O=C1c2ccccc2-c2nc3[nH]c(=O)[nH]c(=O)c3c(-c3ccc(C(F)(F)F)cc3)c21 | 7.8 | 3.8 | 0.96 | 5.6 |  |  |  | 
COc1ccc(C2C3=C(Nc4[nH]c(=O)[nH]c(=O)c42)c2ccccc2C3=O)cc1OC (centres undefined) | 4.8 | 0.6 | 0.4 | 0.69 | 0.8 | 0.7 | 0.86 | > 10
O=C1c2ccccc2-c2nc3[nH]c(=O)[nH]c(=O)c3c(-c3ccnc4ccccc34)c21 | > 10 | 7.6 | 8.2 | 9.5 |  |  |  | 
O=C1C2=C(Nc3[nH]c(=O)[nH]c(=O)c3C2c2ccc(F)cc2)c2ccccc21 (centres undefined) | > 10 | > 10 | > 10 | > 10 | 4.6 | 5.6 | 10 | 4
O=C1C2=C(Nc3[nH]c(=O)[nH]c(=O)c3C2c2ccc(Cl)c(Cl)c2)c2ccccc21 (centres undefined) | 0.59 | 5.8 | 0.35 | 0.8 | 0.46 | 0.42 | 0.5 | 6.2
CC(C)c1ccc(C2C3=C(Nc4[nH]c(=O)[nH]c(=O)c42)c2ccccc2C3=O)cc1 (centres undefined) | > 10 | 5.8 | 0.96 | 9.1 |  |  |  | 
O=C1C2=C(Nc3[nH]c(=O)[nH]c(=O)c3C2c2ccc(OC(F)(F)F)cc2)c2ccccc21 (centres undefined) | 5.7 | 5.6 | 0.96 | 5.8 |  |  |  | 
CC[C@@]1(O)C(=O)OCc2c1cc1n(c2=O)Cc2cc3ccccc3nc2-1 [CAMPTOTHECIN] | 0.2 | 1.3 | 0.09 | 6 | 0.008 | 0.033 | 0.047 | 0.48
COc1ccc(C2C3=C(Nc4[nH]c(=O)[nH]c(=O)c42)c2ccccc2C3=O)c(OC)c1OC (centres undefined) | 0.54 | 0.35 | 0.49 | 0.48 | 0.22 | 0.26 | 0.4 | > 10
CCOc1ccc(-c2c3c(nc4[nH]c(=O)[nH]c(=O)c24)-c2ccccc2C3=O)cc1 | 6 | 5.3 | 0.76 | 5.6 |  |  |  | 
Cc1ccc(-c2c3c(nc4[nH]c(=O)[nH]c(=O)c24)-c2ccccc2C3=O)cc1 | 5.8 | 6.4 | 1.1 | 6.4 |  |  |  | 
O=C1c2ccccc2-c2nc3[nH]c(=O)[nH]c(=O)c3c(-c3ccc(Cl)c(Cl)c3)c21 | 0.12 | 0.35 | 0.23 | 0.74 | 0.07 | 0.08 | 0.08 | > 10
O=C1C2=C(Nc3[nH]c(=O)[nH]c(=O)c3C2c2ccc(F)c(Br)c2)c2ccccc21 (centres undefined) | 5.6 | 5.4 | 0.99 | 5.5 |  |  |  | 
O=C1c2ccccc2-c2nc3[nH]c(=O)[nH]c(=O)c3c(-c3ccc(Cl)cc3Cl)c21 | 7.8 | 0.89 | 0.81 | 7.4 | 2.9 | 4.2 | 3.5 | 2.8
